Among the data in ChEMBL document CHEMBL1125164, “Spiro hydantoin aldose reductase inhibitors derived from 8-aza-4-chromanones” (J Med Chem, 1990) are inhibition in vivo and IC50 values, retold here.

Structures are written as SMILES. pIC50: −log10 of the molar value.

Test [1] concerns Rattus norvegicus. Description: Tested in vivo for ability to inhibit sorbitol formation in the nerve of a streptozotocinized rat model after oral administration at the dose of 0.25 mg/Kg. The test is classed as functional. In outline:
(§1)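 Rats made diabetic with streptozotocin 85 mg/kg iv at 0 h. Compound given by oral gavage at 4, 7 and 24 h. Sciatic nerve sorbitol measured at 27 h. Reported as mean ± SEM percent inhibition of sorbitol accumulation versus untreated diabetic controls. Student's t test on absolute sorbitol levels.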

Test [2] relates to Rattus norvegicus. Put plainly: Tested in vivo for ability to inhibit sorbitol formation in the lens of a streptozotocinized rat model after oral administration at the dose of 0.25 mg/Kg. The test is classed as functional. Particulars: Lens of camera-type eye. In outline: (§2)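 Rats made diabetic with streptozotocin 85 mg/kg iv at 0 h. Compound given by oral gavage at 4, 7 and 24 h. Lens sorbitol measured at 27 h. Reported as mean ± SEM percent inhibition of sorbitol accumulation versus untreated diabetic controls. Student's t test on absolute sorbitol levels.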

Test [3] addresses Aldo-keto reductase family 1 member B1 (Homo sapiens, UniProt P15121). Description: In vitro inhibitory activity against Aldose reductase isolated from human placenta. In a few lines: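 Human placental aldose reductase, partially purified (homogenized in 0.1 M K phosphate pH 7.0 with 5 mM 2-mercaptoethanol). Assay: 50 mM K phosphate pH 7.1, 0.4 M ammonium sulfate, 0.067 mM NADPH, 1.0 mM dl-glyceraldehyde, 25 °C. NADPH oxidation followed at 340 nm over 10 min.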

Test [4] deals with Rattus norvegicus. Description: Tested in vivo for ability to inhibit sorbitol formation in the nerve of a streptozotocinized rat model after oral administration at the dose of 1.0 mg/Kg. The test is classed as functional. In a few lines: as §1
The subject of test [5] is Rattus norvegicus. Description: Tested in vivo for ability to inhibit sorbitol formation in the lens of a streptozotocinized rat model after oral administration at the dose of 0.1 mg/Kg. The test is classed as functional. The settings on record: Lens of camera-type eye. In outline:
as §2

Test [6] has as its system Rattus norvegicus. Put plainly: Tested in vivo for ability to inhibit sorbitol formation in the nerve of a streptozotocinized rat model after oral administration at the dose of 0.5 mg/Kg. The test is classed as functional. In a few lines: as §1
In test [7] the test system is Rattus norvegicus. Put plainly: Tested in vivo for ability to inhibit sorbitol formation in the nerve of a streptozotocinized rat model after oral administration at the dose of 0.1 mg/Kg. The test is classed as functional. In outline:
as §1

The subject of test [8] is Rattus norvegicus. Description: Tested in vivo for ability to inhibit sorbitol formation in the lens of a streptozotocinized rat model after oral administration at the dose of 1.0 mg/kg. The test is classed as functional. Particulars: Lens of camera-type eye. In outline: as §2
Test [9] has as its system Rattus norvegicus. Description: Tested in vivo for ability to inhibit sorbitol formation in the lens of a streptozotocinized rat model after oral administration at the dose of 0.5 mg/Kg. The test is classed as functional. Particulars: Lens of camera-type eye. In a few lines: as §2
For test [10], the system named is Rattus norvegicus. Put plainly: Tested in vivo for ability to inhibit sorbitol formation in the nerve of a streptozotocinizad rat model after oral administration at the dose of 1.0 mg/Kg. The test is classed as functional. In outline: as §1
For test [11], the system named is Rattus norvegicus. Put plainly: Tested in vivo for ability to inhibit sorbitol formation in the lens of a streptozotocinizad rat model after oral administration at the dose of 1.0 mg/Kg. The test is classed as functional. The settings on record: Lens of camera-type eye. In outline:
as §2

Test [12] relates to Rattus norvegicus. Description: Tested in vivo for ability to inhibit sorbitol formation in the lens of a streptozotocinized rat model after oral administration at the dose of 1.0 mg/Kg. The test is classed as functional. The settings on record: Lens of camera-type eye. In outline:
as §2

For test [13], the system named is Rattus norvegicus. Put plainly: Tested in vivo for ability to inhibit sorbitol formation in the nerve of a streptozotocinized rat model after oral administration at the dose of 0.15 mg/Kg. The test is classed as functional. In a few lines: as §1
The test system of test [14] is Rattus norvegicus. Description: Tested in vivo for ability to inhibit sorbitol formation in the nerve of a streptozotocinized rat model after oral administration at the dose of 1.5 mg/Kg. The test is classed as functional. In a few lines:
as §1

Test [15] deals with Rattus norvegicus. Description: Tested in vivo for ability to inhibit sorbitol formation in the lens of a streptozotocinized rat model after oral administration at the dose of 0.75 mg/Kg. The test is classed as functional. Particulars: Lens of camera-type eye. In outline:
as §2

The test system of test [16] is Rattus norvegicus. Put plainly: Tested in vivo for ability to inhibit sorbitol formation in the lens of a streptozotocinized rat model after oral administration at the dose of 0.15 mg/Kg. The settings on record: Lens of camera-type eye. The test is classed as functional. In a few lines: as §2
The test system of test [17] is Rattus norvegicus. Description: Tested in vivo for ability to inhibit sorbitol formation in the lens of a streptozotocinized rat model after oral administration at the dose of 1.5 mg/Kg. The test is classed as functional. Particulars: Lens of camera-type eye. In outline:
as §2

Test [18] concerns Rattus norvegicus. Description: Tested in vivo for ability to inhibit sorbitol formation in the nerve of a streptozotocinized rat model after oral administration at the dose of 0.75 mg/kg. The test is classed as functional. In outline:
as §1

For test [19], the system named is Rattus norvegicus. Put plainly: Tested in vivo for ability to inhibit sorbitol formation in the nerve of a streptozotocinized rat model after oral administration at the dose of 5.0 mg/Kg. The test is classed as functional. In outline:
as §1

Test [20] concerns Rattus norvegicus. Put plainly: Tested in vivo for ability to inhibit sorbitol formation in the lens of a streptozotocinized rat model after oral administration at the dose of 5.0 mg/Kg. The test is classed as functional. The settings on record: Lens of camera-type eye. In outline:
as §2

One may read the inhibition in vivo as the change of the read-out against control, counted positive when it falls. For orientation: pIC50 means −log10 of the IC50, conventionally taken in molar units. Higher therefore signals a small IC50. Consider `C[C@H]1C[C@]2(NC(=O)NC2=O)c2cc(Cl)cnc2O1` (racemic), for which the values for the inhibition in vivo at 0.25 mg/kg with Rattus norvegicus [1] and in the test with Rattus norvegicus [2] were 12.8% and 31.8%, respectively. In [3], this compound gave a pIC50 of 6.05.
With `C[C@@H]1C[C@]2(NC(=O)NC2=O)c2cc(Cl)cnc2O1` (racemic; 16), the inhibition in vivo at 1 mg/kg in the test on Rattus norvegicus [4] is 87.5%; in the test with Rattus norvegicus [8] it was 88.2%. The inhibition in vivo at 0.1 mg/kg with Rattus norvegicus [5] amounted to 13.8%; with Rattus norvegicus [7], 8.7%. Besides, the results for the inhibition in vivo at 0.5 mg/kg with Rattus norvegicus [6] and with Rattus norvegicus [9] were 55.8% and 55.5%, respectively. The compound further had a pIC50 in [3] of 8.12.
For `C[C@@H]1C[C@]2(NC(=O)NC2=O)c2cc(F)cnc2O1` (racemic), the pIC50 in test [3] is 5.95.
For the compound `C[C@@H]1C[C@]2(NC(=O)NC2=O)c2cc(Cl)c[n+]([O-])c2O1` (racemic), the inhibition in vivo at 1 mg/kg with Rattus norvegicus [10] was found to be 37.6%; in the test with Rattus norvegicus [11], 19.9%. Also, the pIC50 in test [3] is 6.89.
`O=C1NC(=O)[C@@]2(CCOc3ncc(Cl)cc32)N1` (racemic): the figures for the inhibition in vivo at 1 mg/kg with Rattus norvegicus [4] and in the test on Rattus norvegicus [12] were 37% and 46.1%, respectively. The negative-log IC50 (pIC50) in [3] was 5.19.
Turning to `C[C@H]1C[C@@]2(NC(=O)NC2=O)c2cc(Cl)cnc2O1`, the inhibition in vivo at 1 mg/kg was -9.5% in the test on Rattus norvegicus [4] and -10.6% with Rattus norvegicus [12]. Further, in test [3], the pIC50 is 5.51.
The corresponding values for `C[C@@H]1C[C@]2(NC(=O)NC2=O)c2cccnc2O1` (racemic) are 18.2%, 33.9% and 5.14.
Consider `C[C@@H]1C[C@]2(NC(=O)NC2=O)c2cc(Cl)c[n+]([O-])c2O1`, for which the pIC50 in test [3] was 6.02.
Turning to `O=C1NC(=O)[C@@]2(CCOc3ccc(F)cc32)N1` [SORBINIL], the figures for the inhibition in vivo at 0.15 mg/kg with Rattus norvegicus [13] and in the test with Rattus norvegicus [16] were 29% and 12.3%, respectively. In addition, the inhibition in vivo at 1.5 mg/kg with Rattus norvegicus [14] is 90.9%; with Rattus norvegicus [17], 73.4%. Moreover, the results for the inhibition in vivo at 0.75 mg/kg in the test on Rattus norvegicus [15] and in the test on Rattus norvegicus [18] were 44.2% and 72.7%, respectively.
On to `C[C@@H]1C[C@]2(NC(=O)NC2=O)c2cc(Br)cnc2O1` (racemic), for which the inhibition in vivo at 1 mg/kg amounted to 72.7% in the test on Rattus norvegicus [4] and 67.4% with Rattus norvegicus [12]. Further, in test [3], the pIC50 was 6.30.
As to `C[C@@H]1C[C@]2(NC(=O)NC2=O)c2cc(Cl)cnc2O1` (racemic; 14), the inhibition in vivo at 5 mg/kg stood at 98% in the test with Rattus norvegicus [19] and 89% in the test on Rattus norvegicus [20]. Besides, the inhibition in vivo at 0.25 mg/kg in the test with Rattus norvegicus [1] is 38%; in the test on Rattus norvegicus [2], 13%. The pIC50 in [3] is 7.60.
